From ChEMBL document CHEMBL3272095, “Synthesis and antiviral activity of 5- and 5'-substituted thymidine analogs” (J Med Chem, 1976) come the findings set out here.

One series concerns Vero. The series can be described thus: Cytotoxicity against African green monkey Vero cells assessed as inhibition of replication. The series is classed as cell-based. As to conditions: chlorocebus sabaeus.
Series [1] is described as follows: Cytotoxicity against mouse Sarcoma 180 cells assessed as cell viability at 400 uM after 18 to 42 hrs relative to control.
The test system of series [2] is Human alphaherpesvirus 1. The series can be described thus: Antiviral activity against Herpes simplex virus 1 infected in African green monkey Vero cells assessed as viral titer at 400 uM after 40 hrs by plaque formation assay relative to control. Format: functional. In a few lines:
(§1)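 After a 1 h adsorption at 37 °C, inoculum was removed, cells were PBS-washed, and medium with or without compound was added. Incubation was 40 h at 37 °C. Cultures were freeze-thawed three times, and lysate yield was titrated by plaque assay on Vero. Pfu given as % of drug-free culture.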

Series [3] can be described thus: Cytotoxicity against mouse Sarcoma 180 cells assessed as cell viability at 100 uM after 18 to 24 hrs relative to control. Format: cell-based. As to conditions: in the assay text read “18 to 42 hrs” for “18 to 24 hrs”, read-out: Activity. In a few lines:
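Sarcoma 180 cells were grown in medium with horse serum at 37 °C under humidified 5% CO2–95% air, with a generation time of about 18 h. Compound was added to exponentially growing cultures at about 2 × 10^4 cells/ml. The increase in cell number was measured after 18 and 42 h, and percent inhibition was calculated relative to a drug-free control.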

Series [4] deals with Human alphaherpesvirus 1. The series can be described thus: Antiviral activity against Herpes simplex virus 1 infected in African green monkey Vero cells assessed as viral titer at 200 uM after 40 hrs by plaque formation assay relative to control. The series is classed as functional. In a few lines:
as §1

Turning to `Cc1cn([C@H]2C[C@H](O)[C@@H](CN)O2)c(=O)[nH]c1=O`, the Activity entry is listed as “Non-toxic” with Vero and 3% in the series with Human alphaherpesvirus 1 [2]. For the same compound, in series [1], the viability at 400 µM was 100%.
As to `Cc1ccc(S(=O)(=O)OC[C@H]2O[C@@H](n3cc(Br)c(=O)[nH]c3=O)C[C@@H]2O)cc1`, the viability at 100 µM in series [3] worked out at 65%.
As to `NC[C@H]1O[C@@H](n2cc(Br)c(O)nc2=O)C[C@@H]1O`, the figures for the Activity in the series on Human alphaherpesvirus 1 [4] and with Vero were 1% and “Non-toxic”, respectively.
Consider `[N-]=[N+]=NC[C@H]1O[C@@H](n2cc(I)c(=O)[nH]c2=O)C[C@@H]1O`, for which the viability at 400 µM in series [1] stood at 100%. The Activity with Human alphaherpesvirus 1 [2] worked out at 60%.
Take `[N-]=[N+]=NC[C@H]1O[C@@H](n2cc(Br)c(=O)[nH]c2=O)C[C@@H]1O`: the viability at 400 µM in series [1] stood at 100%. Further, the Activity in the series on Human alphaherpesvirus 1 [2] turned out to be 54%.
For `[N-]=[N+]=NC[C@H]1O[C@@H](n2cc(Cl)c(=O)[nH]c2=O)C[C@@H]1O` the same measures were 100% and 81%.
The corresponding values for `NC[C@H]1O[C@@H](n2ccc(=O)[nH]c2=O)C[C@@H]1O` are 100% and 101%.
As for `NC[C@H]1O[C@@H](n2cc(Cl)c(O)nc2=O)C[C@@H]1O`, the values for the Activity entry in the series with Vero and in the series on Human alphaherpesvirus 1 [2] were “Non-toxic” and 29%, respectively. Further, in series [1], the viability at 400 µM stood at 100%.
As to `Cc1ccc(S(=O)(=O)OC[C@H]2O[C@@H](n3cc(Cl)c(=O)[nH]c3=O)C[C@@H]2O)cc1`, the viability at 100 µM in series [3] worked out at 65%.
